Measured values published in ChEMBL document CHEMBL2311495, “Pyrazolo[1,5-c]quinazoline derivatives and their simplified analogues as adenosine receptor antagonists: synthesis, structure-affinity relationships and molecular modeling studies” (Bioorg Med Chem, 2013).

What was measured:
[1] = biological target: T1, Adenosine receptor A2b (Homo sapiens) (UniProt P29275); experiment: Antagonist activity at human adenosine A2b receptor transfected in CHO cells assessed as inhibition of NECA-induced cAMP accumulation at 1 uM by scintillation counting; assay type: functional, cell-based
T1 sequence (whole entry): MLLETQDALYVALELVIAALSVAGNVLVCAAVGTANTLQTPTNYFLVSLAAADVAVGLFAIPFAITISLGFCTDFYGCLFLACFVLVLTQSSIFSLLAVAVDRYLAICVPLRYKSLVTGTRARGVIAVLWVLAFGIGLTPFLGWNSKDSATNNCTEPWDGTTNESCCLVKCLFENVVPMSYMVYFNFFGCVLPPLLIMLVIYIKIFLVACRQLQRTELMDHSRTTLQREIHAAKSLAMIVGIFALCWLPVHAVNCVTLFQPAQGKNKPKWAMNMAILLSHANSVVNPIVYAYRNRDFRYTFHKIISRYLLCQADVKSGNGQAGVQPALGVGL
Outline: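 CHO cells stably expressing hA2B (1 × 10⁶/assay), pre-incubated 10 min at 37 °C, pH 7.4, with adenosine deaminase 2 IU/ml and Ro 20-1724 as PDE inhibitor. Stimulated by 200 nM NECA, compounds tested at 1 µM, result given as percent inhibition. Stopped with cold 6% TCA, ether-extracted, cAMP measured by [³H]cAMP competition with beef adrenal binding protein.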

[2] = biological target: T2, Adenosine receptor A2a (Homo sapiens, UniProt P29274); experiment: Displacement of [3H]ZM241385 from human adenosine A2a receptor expressed in CHO cells at 1 uM by scintillation counting; assay type: cell-based
T2 sequence (P29274 whole entry): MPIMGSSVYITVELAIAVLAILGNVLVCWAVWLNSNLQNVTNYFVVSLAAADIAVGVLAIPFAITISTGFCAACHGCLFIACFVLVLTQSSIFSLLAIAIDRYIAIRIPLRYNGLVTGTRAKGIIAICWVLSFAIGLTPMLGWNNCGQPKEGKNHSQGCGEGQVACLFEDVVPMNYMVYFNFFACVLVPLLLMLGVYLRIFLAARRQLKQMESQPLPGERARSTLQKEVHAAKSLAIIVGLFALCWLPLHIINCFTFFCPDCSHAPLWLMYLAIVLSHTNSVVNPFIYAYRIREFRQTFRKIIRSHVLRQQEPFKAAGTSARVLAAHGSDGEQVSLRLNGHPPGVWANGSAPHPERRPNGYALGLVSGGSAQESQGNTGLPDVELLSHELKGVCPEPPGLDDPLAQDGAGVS
Outline: (§1)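 Membranes of CHO cells expressing hA2A (50 µg protein) incubated with 1 nM [³H]ZM241385 in 50 mM Tris-HCl, 10 mM MgCl₂, pH 7.4, 60 min at 4 °C. Six to eight antagonist concentrations, or 1 µM for percent inhibition. Filtration and counting. Ki by Cheng–Prusoff from IC50, mean ± SEM of four duplicate experiments.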

[3] = biological target: T3, Adenosine receptor A3 (Homo sapiens) (UniProt P0DMS8); experiment: Displacement of [125I]AB-MECA from human adenosine A3 receptor expressed in CHO cells at 1 uM by scintillation counting; assay type: cell-based
T3 sequence (whole entry): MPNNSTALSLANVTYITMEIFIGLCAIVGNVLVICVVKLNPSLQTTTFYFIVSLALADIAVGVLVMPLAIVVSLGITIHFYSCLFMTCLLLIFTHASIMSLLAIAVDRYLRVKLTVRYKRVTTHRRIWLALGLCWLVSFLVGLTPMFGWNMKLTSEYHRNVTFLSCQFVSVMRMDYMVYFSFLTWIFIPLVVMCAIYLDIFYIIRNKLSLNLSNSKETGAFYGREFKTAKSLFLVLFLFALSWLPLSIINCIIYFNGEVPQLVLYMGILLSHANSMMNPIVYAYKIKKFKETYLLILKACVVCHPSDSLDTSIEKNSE
Outline: (§2)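 hA3 CHO membranes (50 µg protein) incubated with 0.5 nM [¹²⁵I]AB-MECA in 50 mM Tris-HCl, 10 mM MgCl₂, 1 mM EDTA, pH 7.4, for 120 min at 4 °C. Six to eight ligand concentrations, or single 1 µM for % inhibition. Nonspecific binding defined with 1 µM AB-MECA. Filtration on GF/B, counting. Ki by Cheng–Prusoff, mean ± SEM of four duplicate assays.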

[4] = biological target: T4, Adenosine receptor A1 (Homo sapiens) (UniProt P30542); experiment: Displacement of [3H]DPCPX from human adenosine A1 receptor expressed in CHO cells at 1 uM by scintillation counting; assay type: cell-based
T4 sequence (whole entry): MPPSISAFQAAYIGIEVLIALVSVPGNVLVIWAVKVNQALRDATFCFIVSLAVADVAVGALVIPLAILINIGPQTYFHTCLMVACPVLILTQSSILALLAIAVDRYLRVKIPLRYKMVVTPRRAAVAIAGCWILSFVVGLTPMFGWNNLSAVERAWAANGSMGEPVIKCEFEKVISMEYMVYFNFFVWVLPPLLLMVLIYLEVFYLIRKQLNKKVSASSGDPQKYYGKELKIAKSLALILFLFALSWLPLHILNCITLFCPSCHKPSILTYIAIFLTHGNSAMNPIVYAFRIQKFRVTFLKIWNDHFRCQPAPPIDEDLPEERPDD
Outline: (§3)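 hA1 CHO membranes (50 µg protein) incubated with 1 nM [³H]DPCPX in 50 mM Tris-HCl pH 7.4 for 120 min at 25 °C. Six to eight antagonist concentrations, or 1 µM for % inhibition. Nonspecific binding taken with 1 µM DPCPX. Bound ligand filtered and counted. Ki from IC50 via Cheng–Prusoff, four separate assays in duplicate.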

[5] = biological target: T5, Adenosine receptor A3 (Homo sapiens, UniProt P0DMS8); experiment: Displacement of [125I]AB-MECA from human adenosine A3 receptor expressed in CHO cells by scintillation counting; assay type: cell-based; outline: as §2
T5 sequence (P0DMS8 whole entry): T3 sequence (whole entry)

[6] = biological target: T5, Adenosine receptor A3; experiment: Activity at human adenosine A3 receptor transfected in CHO cells assessed as Cl-IB-MECA-inhibited cAMP accumulation by scintillation counting; assay type: functional, cell-based
Outline: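 hA3-transfected CHO cells (1 × 10⁶/assay), trypsinised, pre-incubated 10 min at 37 °C in buffered salt/glucose medium pH 7.4 with adenosine deaminase 2 IU/ml and Ro 20-1724. cAMP response inhibited by 100 nM Cl-IB-MECA. Stopped with cold 6% TCA, ether-extracted, cAMP read by [³H]cAMP competition binding to beef adrenal binding protein. IC50 as mean ± SEM of four experiments.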

[7] = biological target: T2, Adenosine receptor A2a; experiment: Displacement of [3H]ZM241385 from human adenosine A2a receptor expressed in CHO cells by scintillation counting; assay type: cell-based; outline: as §1
[8] = biological target: T6, Adenosine receptor A2b (Homo sapiens, UniProt P29275); experiment: Antagonist activity at human adenosine A2b receptor transfected in CHO cells assessed as inhibition of NECA-induced cAMP accumulation by scintillation counting; assay type: functional, cell-based
T6 sequence (P29275 whole entry): T1 sequence (whole entry)

[9] = biological target: T7, Adenosine receptor A1 (Homo sapiens, UniProt P30542); experiment: Displacement of [3H]DPCPX from human adenosine A1 receptor expressed in CHO cells by scintillation counting; assay type: cell-based; outline: as §3
T7 sequence (P30542 whole entry): T4 sequence (whole entry)

| Structure (SMILES) | inhibition [1] [%] | inhibition [2] [%] | inhibition [3] [%] | inhibition [4] [%] | Ki [5] [nM] | IC50 [6] [nM] | Ki [7] [nM] | IC50 [8] [nM] | Ki [9] [nM] |
| --- | --- | --- | --- | --- | --- | --- | --- | --- | --- |
| O=C(OCc1ccccc1)c1cc2c3ccccc3[nH]c(=O)n2n1 | 2 | 4 | 1 | 3 |  |  |  |  |  |
| COC(=O)c1cc2c3ccccc3nc(O)n2n1 | 6 | 3 |  | 1 |  |  |  |  |  |
| Oc1nc2ccccc2c2cc(-c3ccccc3F)nn12 | 1 | 11 |  | 1 | 140 |  |  |  |  |
| COC(=O)c1cc2c3ccccc3[nH]c(=O)n2n1 |  |  |  |  | 440 |  |  |  |  |
| Nc1ccccc1-c1cc(-c2cccs2)[nH]n1 |  |  |  |  | 600 |  |  |  |  |
| Oc1nc2ccccc2c2cc(-c3cccs3)nn12 | 6 | 20 |  | 7 | 40 | 263 |  |  |  |
| CCOC(=O)c1cc2c3ccccc3[nH]c(=O)n2n1 |  |  |  |  | 315 |  |  |  |  |
| COc1ccc(-c2cc3c4ccccc4[nH]c(=O)n3n2)cc1 | 2 | 1 |  | 4 | 100 | 324 |  |  |  |
| CCOC(=O)c1nn2c(=O)[nH]c3ccccc3c2c1C(=O)OCC | 5 | 1 |  | 12 | 101 |  |  |  |  |
| Nc1nc2ccccc2c2cc(-c3ccccc3)nn12 | 3 | 5 | 15 | 1 |  |  |  |  |  |
| Oc1ccccc1-c1n[nH]c(-c2ccccc2)n1 | 8 | 2 | 39 | 47 |  |  |  |  |  |
| COc1ccc(-c2cc(-c3ccccc3N)[nH]n2)cc1 | 5 | 9 |  | 2 |  |  |  |  |  |
| Nc1ccccc1-c1cc(-c2cccs2)n[nH]1 | 3 | 1 |  | 2 |  |  |  |  |  |
| Oc1nc2ccccc2c2cc(-c3ccccc3)nn12 | 4 | 1 | 28 | 12 |  |  |  |  |  |
| O=C(Nc1nc2ccccc2c2cc(-c3ccccc3)nn12)c1ccccc1 | 4 | 1 |  | 1 | 520 |  |  |  |  |
| Oc1nc2ccccc2c2cc(-c3ccco3)nn12 | 3 | 1 |  | 5 | 80 | 138 |  |  |  |
| CCOC(=O)c1ccccc1-c1cc(-c2cccs2)n[nH]1 | 2 | 1 | 23 | 3 |  |  |  |  |  |
| COc1ccc(-c2cc(-c3ccccc3N)n[nH]2)cc1 |  |  |  |  | 480 |  |  |  |  |
| Nc1ccccc1-c1cc(-c2ccco2)n[nH]1 | 1 | 6 | 1 | 4 |  |  |  |  |  |
| CC(C)OC(=O)c1cc2c3ccccc3nc(O)n2n1 | 4 | 1 |  | 1 | 450 |  |  |  |  |
| CCOC(=O)c1cc2c3ccccc3nc(O)n2n1 | 3 | 5 |  | 3 |  |  |  |  |  |
| Oc1nc2ccccc2c2cc(-c3ccc(Cl)cc3)nn12 | 3 | 1 |  | 6 | 23 | 82 |  |  |  |
| Nc1nc2ccccc2c2cc(-c3ccco3)nn12 |  |  | 35 |  |  |  | 80 | 120 | 35 |
| O=C(NCc1ccccc1)c1cc2c3ccccc3[nH]c(=O)n2n1 | 1 | 5 | 25 | 2 |  |  |  |  |  |
| COc1ccc(-c2cc3c4ccccc4nc(N)n3n2)cc1 | 3 | 15 | 45 | 7 |  |  |  |  |  |
| Oc1nc2ccccc2c2cc(-c3ccccn3)nn12 | 2 | 1 |  | 4 | 252 |  |  |  |  |
| Oc1ccccc1-c1cc(-c2ccccc2)[nH]n1 | 4 | 1 | 7 | 13 |  |  |  |  |  |
| Nc1ccccc1-c1cc(-c2ccccc2)n[nH]1 | 2 | 1 |  | 9 | 680 |  |  |  |  |
| Cc1ccc(-c2cc3c4ccccc4nc(O)n3n2)cc1 | 2 | 12 |  | 1 | 25 | 88 |  |  |  |
| Nc1nc2ccccc2c2cc(-c3cccs3)nn12 | 3 | 20 | 18 | 44 |  |  |  |  |  |
